Source: ChEMBL document CHEMBL4017500 (J Med Chem, 2017)
Active and inactive are the calls of the source. The calls are words filed in the database; no cut-off is given here.

Tests used:
[1] = target: Macrophage metalloelastase (Homo sapiens) (UniProt P39900); assay: Inhibition of human MMP12 (Phe99 to Leu271 residues) expressed in Escherichia coli at 10 uM using Mca-Pro-LeuGly-Leu-Dpa-Ala-Arg-NH2.AcOH as substrate preincubated for 30 mins followed by substrate addition measured after 20 mins by fluorescence assay relative to control
Sequence of Macrophage metalloelastase (Homo sapiens) (P39900 106-470 limits assumed): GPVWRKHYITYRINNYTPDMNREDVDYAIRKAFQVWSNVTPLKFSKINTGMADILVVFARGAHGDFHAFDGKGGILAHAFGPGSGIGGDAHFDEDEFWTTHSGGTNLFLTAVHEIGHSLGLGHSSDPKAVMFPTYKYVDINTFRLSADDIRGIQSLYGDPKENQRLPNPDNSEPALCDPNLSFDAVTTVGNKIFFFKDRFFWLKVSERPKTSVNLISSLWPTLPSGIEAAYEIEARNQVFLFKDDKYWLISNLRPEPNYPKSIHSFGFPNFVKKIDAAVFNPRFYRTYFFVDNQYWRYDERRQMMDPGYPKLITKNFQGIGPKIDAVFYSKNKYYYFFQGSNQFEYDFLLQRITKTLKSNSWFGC
How it was run: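 Human recombinant MMP-2 (1.16 U/well) or MMP-12 (0.007 U/well) in 50 mM HEPES, 10 mM CaCl2, 0.05% Brij-35, pH 7.5. Enzyme and inhibitor pre-incubated 30 min at 37 °C, then OmniMMP fluorogenic substrate (4 μM) added. Fluorescence rise followed 20 min at ex/em 320/400 nm. Activity relative to no-inhibitor wells, with 200 μM NSA as 0%. Run in triplicate.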

[2] = target: Histone deacetylase 1 (Homo sapiens) (UniProt Q13547); assay: Inhibition of full length human C-terminal FLAG/His-tagged HDAC1 expressed in baculovirus infected sf9 cells at 10 uM using HDAC substrate 3 preincubated for 5 mins followed by substrate addition measured after 30 mins by fluorescence assay
Sequence of Histone deacetylase 1 (Homo sapiens) (Q13547 whole entry): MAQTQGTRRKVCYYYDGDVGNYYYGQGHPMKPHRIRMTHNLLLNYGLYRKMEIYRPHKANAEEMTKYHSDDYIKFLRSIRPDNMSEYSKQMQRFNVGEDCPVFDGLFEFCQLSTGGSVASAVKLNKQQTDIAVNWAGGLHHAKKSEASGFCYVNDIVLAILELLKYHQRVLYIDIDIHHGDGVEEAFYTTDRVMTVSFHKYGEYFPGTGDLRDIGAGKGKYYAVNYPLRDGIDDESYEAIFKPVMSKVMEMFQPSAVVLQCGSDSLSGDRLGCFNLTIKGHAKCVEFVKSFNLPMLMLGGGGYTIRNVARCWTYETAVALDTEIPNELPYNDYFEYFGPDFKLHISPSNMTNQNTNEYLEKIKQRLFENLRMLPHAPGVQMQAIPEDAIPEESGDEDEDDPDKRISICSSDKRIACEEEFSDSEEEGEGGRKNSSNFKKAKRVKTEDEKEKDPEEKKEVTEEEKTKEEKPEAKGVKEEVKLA
How it was run: (§1)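 Inhibitor pre-incubated 5 min, then HDAC substrate 3 (20 μM) added, 30 min at 37 °C. Developer added for 15 min at room temperature; fluorescence read at ex/em 360/460 nm. Activity relative to no-inhibitor wells, with 200 μM SAHA as 0%. Run in triplicate.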

[3] = target: Histone deacetylase 1 (Homo sapiens) (UniProt Q13547); assay: Inhibition of full length human C-terminal FLAG/His-tagged HDAC1 expressed in baculovirus infected sf9 cells at 50 to 100 uM using HDAC substrate 3 preincubated for 5 mins followed by substrate addition measured after 30 mins by fluorescence assay; how it was run: as §1
[4] = Metal chelating activity assessed as Co2+-compound complex formation at 1 equiv by 1H NMR spectroscopic method; type: functional
How it was run: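 Apo-NDM-1 concentrated to ~1 mM and given 2 equivalents of CoCl2, in 50 mM HEPES, 150 mM NaCl, 10% D2O, pH 6.8. Compounds, from DMSO stocks of 50–100 mM, titrated in. 1H NMR spectra recorded at 292 K at 300.16 MHz.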

Bacteria = assay: Binding affinity to bacterial CoCoNDM-1 expressed in Escherichia coli BL21(DE3) assessed as CoCoNDM-1-compound ternary complex formation at 1 equiv by 1H […] spectroscopic method
Escherichia coli [5] = assay: Inhibition of NDM1 in Escherichia coli isolate Ch8.68 assessed as potentiation of imipenem-induced antibacterial activity by measuring imipenem MIC at 100 mg/L after 18 to 20 hrs by broth microdilution assay (reference value: 16 mg/L)
Escherichia coli [6] = assay: Inhibition of NDM1 in Escherichia coli isolate Ah8.71 assessed as potentiation of imipenem-induced antibacterial activity by measuring imipenem MIC at 100 mg/L after 18 to 20 hrs by broth microdilution assay (reference value: 16 mg/L)
[7] = target: Metallo-beta-lactamase type 2 (Klebsiella pneumoniae) (UniProt C7C422); assay: Inhibition of NDM1 in Klebsiella pneumoniae isolate Pd1.50 assessed as potentiation of imipenem-induced antibacterial activity by measuring imipenem MIC at 100 mg/L after 18 to 20 hrs by broth microdilution assay (reference value: 8 mg/L)
Sequence of Metallo-beta-lactamase type 2 (Klebsiella pneumoniae) (C7C422 whole entry): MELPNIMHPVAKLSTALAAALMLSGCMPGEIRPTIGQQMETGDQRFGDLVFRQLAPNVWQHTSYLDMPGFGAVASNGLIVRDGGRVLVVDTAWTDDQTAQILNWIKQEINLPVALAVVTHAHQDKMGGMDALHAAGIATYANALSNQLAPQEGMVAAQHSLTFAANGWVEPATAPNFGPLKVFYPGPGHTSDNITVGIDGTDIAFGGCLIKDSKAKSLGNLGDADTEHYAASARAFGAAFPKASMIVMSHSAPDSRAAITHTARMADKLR

[8] = target: Metallo-beta-lactamase type 2 (Klebsiella pneumoniae) (UniProt C7C422); assay: Inhibition of NDM1 in Klebsiella pneumoniae isolate Pd1.55 assessed as potentiation of imipenem-induced antibacterial activity by measuring imipenem MIC at 100 mg/L after 18 to 20 hrs by broth microdilution assay (reference value: 8 mg/L)
Escherichia coli [9] = assay: Effect on growth of Escherichia coli isolate Ch8.69 at 100 mg/L after 18 to 20 hrs by broth microdilution assay
How it was run: (§2)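 Mueller-Hinton broth microdilution per CLSI, triplicate. blaNDM-1 clinical isolates grown from OD600 0.1 to 0.224 (~1–2 × 10^8 CFU/mL), diluted 3 μL into 4997 μL MH, and 100 μL added to 100 μL of compound (100 mg/L) alone. Incubated 37 °C for 18–20 h, then scored for growth.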

Escherichia coli [10] = assay: Effect on growth of Escherichia coli isolate Ah8.74 at 100 mg/L after 18 to 20 hrs by broth microdilution assay; how it was run: as §2
Escherichia coli [11] = assay: Effect on growth of Escherichia coli isolate Ah8.75 at 100 mg/L after 18 to 20 hrs by broth microdilution assay; how it was run: as §2
HEK293 = assay: Cytotoxicity against HEK293 cells assessed as reduction in cell viability up to 400 uM after 4 to 24 hrs by Cell-titer blue reagent based spectrophotometric assay; conditions: human
How it was run: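 HEK293 cells seeded at 10,000/well 12 h before treatment. Exposed to compound or DMSO vehicle for 4 or 24 h in DMEM with 10% serum and penicillin-streptomycin, n=6 per treatment per time point. Cell-Titer Blue added for 1 h, fluorescence read at 536ex/595em. Viability relative to vehicle (=1.0); ANOVA with Tukey post-hoc.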

SMILES: Nc1cccc(-c2cc(C(=O)O)nc(C(=O)O)c2)c1
- inhibition [1]: 48%
- inhibition [2]: inactive
- inhibition [3]: < 50%
- Activity [4]: Active
- Activity (Bacteria): Active
- MIC (Escherichia coli [5]): 1 µg/mL
- MIC (Escherichia coli [6]): 1 µg/mL
- MIC [7]: 0.5 µg/mL
- MIC [8]: 0.5 µg/mL
- Activity (Escherichia coli [9]): Non-Toxic
- Activity (Escherichia coli [10]): Non-Toxic
- Activity (Escherichia coli [11]): Non-Toxic
- Activity (HEK293): Non-Toxic
